A selection: hits, their analogues and other compounds. The true share with any hit is near 4.1%.
MrgX1 ag = activates human MrgX1 receptor signaling; MrgX1-HEK293 cells, Fluo-4 calcium fluorescence, agonist mode; active compounds read high; B-score at 10 µM; 310,000 compounds, 0.44% hits;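 active = calcium response B-score plate-corrected fluorescence ratio at least 3 library SD, with starting fluorescence B-score inside 5 SD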
Target sequence (Q96LB2 whole entry, looked up): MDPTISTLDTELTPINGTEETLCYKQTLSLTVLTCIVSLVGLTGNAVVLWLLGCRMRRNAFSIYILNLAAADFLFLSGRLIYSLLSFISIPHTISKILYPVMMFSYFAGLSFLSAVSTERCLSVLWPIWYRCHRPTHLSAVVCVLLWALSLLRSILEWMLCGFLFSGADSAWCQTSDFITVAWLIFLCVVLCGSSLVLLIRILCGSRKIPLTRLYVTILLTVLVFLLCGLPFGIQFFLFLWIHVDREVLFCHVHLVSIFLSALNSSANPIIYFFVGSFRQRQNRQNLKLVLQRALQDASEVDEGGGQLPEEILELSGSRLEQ
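Material – MrgX1-expressing HEK293 cells · Input – 15,000 cells seeded per well · Dosing – compound as first of three additions · Times – overnight seeding, then 1 h dark dye loading · Measured by – kinetic Fluo-4 NW fluorescence of intracellular calcium · Read-out – B-scored fluorescence response ratio · Benchmarks – positive and negative control wells on each plate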
MrgX1 antag = human MrgX1 receptor antagonism, primary screen; AID 588676; B-score at 10 µM; MRGX1-HEK293 calcium flux, Fluo-4, BAM8-22 antagonism; active compounds read low; 310,000 compounds, 1.3% hits; Q96LB2;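 active = calcium-response B-score plate-corrected more than 3 library SD below zero, starting fluorescence within 5 deviations, no agonist response on first addition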;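 note: peak minus trough fluorescence over baseline after final BAM8-22 challenge near maximal dose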
RGS4 act = RGS4 potentiation or activation. AID 463111. HEK293 M3R/inducible RGS4, carbachol calcium flux Fluo4; active compounds read low. B-score at 10 µM. 310,000 compounds, 0.92% hits;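 active = B-score of the integrated calcium signal more than 4 SD below the library mean, with starting fluorescence not abnormally high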;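 note: negative B-score means reduced calcium response which marks RGS4 activation or potentiation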
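Also added: carbachol at ECmax as muscarinic agonist stimulus; Assay system: HEK293 cells with stable M3R and inducible RGS4; Timing: overnight RGS4 induction, 30 min dye load 37 °C, 20 min compound RT; Measured by: Fluo4-AM (2 µM) calcium-flux fluorescence, kinetic read.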
MrgX1 allo act = human MrgX1 positive allosteric modulation, primary screen; 310,000 compounds, 0.63% hits; B-score at 10 µM; MrgX1-HEK293, Fluo-4 calcium flux, FDSS; active compounds read high;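 active = plate-corrected calcium response at least 3 library SD above typical, normal starting fluorescence, not activating the receptor alone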;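 note: compound read alongside a low EC10 to EC30 dose of BAM8-22 agonist; peak minus trough fluorescence over baseline measured at the second addition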
Kir21 inh = Kir2.1 (mouse) channel inhibition | AID 1672 | B-score at 10 µM | P35561 | 310,000 compounds, 0.85% hits | HEK293-Kir2.1, FluxOR thallium flux fluorescence; active compounds read low;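 active = fluorescence ratio B-score at or below minus 3 SD of library scores, with starting-brightness B-score within 2 SD, cut at about -4.2 in these data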;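 note: channel flux triggered by added potassium and thallium sulfate stimulus; B-score of peak minus minimum fluorescence over baseline after thallium stimulus; more negative B-score means stronger Kir2.1 block with less thallium influx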
Target sequence (P35561 whole entry, looked up): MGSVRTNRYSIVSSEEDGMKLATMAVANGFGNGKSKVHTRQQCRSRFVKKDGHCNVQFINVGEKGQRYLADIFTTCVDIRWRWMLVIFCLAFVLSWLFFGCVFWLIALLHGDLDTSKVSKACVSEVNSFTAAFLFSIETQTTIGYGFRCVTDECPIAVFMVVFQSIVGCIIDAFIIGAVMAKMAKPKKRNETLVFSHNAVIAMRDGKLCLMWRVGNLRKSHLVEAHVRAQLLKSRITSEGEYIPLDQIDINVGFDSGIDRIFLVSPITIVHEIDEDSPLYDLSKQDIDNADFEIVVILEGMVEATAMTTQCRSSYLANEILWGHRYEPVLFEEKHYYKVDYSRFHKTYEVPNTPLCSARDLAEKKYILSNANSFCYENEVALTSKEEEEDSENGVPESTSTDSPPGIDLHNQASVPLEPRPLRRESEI
RGS4 inh = human RGS4 inhibition | HEK293 M3R/RGS4 inducible, Fluo-4 calcium flux; active compounds read high; triggered by carbachol at its EC20 | 310,000 compounds, 0.45% hits | B-score at 10 µM | AID 463165 | P49798;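 active = B-score, a plate-corrected calcium signal, over three deviations above library mean, with baseline fluorescence within five deviations of library mean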;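 note: RGS4 expression induced by doxycycline in cells with stable M3 receptor; B-score is computed from the integrated fluorescence ratio over baseline after carbachol; higher B-score means a larger calcium signal and so more RGS4 inhibition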
MrgX1 ant reconf = human MrgX1 receptor antagonism, re-confirmation screen; remaining BAM8-22 calcium response % of control (active compounds read low), % at 10 µM; AID 602420; 2,300 compounds, 19% hits; shares compounds with MrgX1 antag; MrgX1-HEK293, BAM8-22 calcium flux, Fluo-4; active compounds read low;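 active = remaining agonist calcium response no higher than 100% minus 3 SD of agonist-only control wells, with starting fluorescence near control levels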;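 note: agonist BAM8-22 given at a near maximal EC90 to ECmax level; peak minus minimum fluorescence divided by baseline after agonist addition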
HEK293 Ca flux = counter-screen for MrgX1 antagonists: effect in parental HEK293 cells; shares compounds with MrgX1 antag; Fluo-4 calcium fluorescence, FDSS; fluorescence ratio F(max-min)/F0 at 10 µM; 4,000 compounds, 2% hits;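 active = duplicate-averaged calcium fluorescence ratio at least three times the standard deviation of buffer wells, a nonspecific response in parental cells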
HEK293 Ca counter = counter-screen for MrgX1 allosteric activators: effect in parental HEK293 cells. shares compounds with MrgX1 antag. parental HEK293 calcium flux, Fluo-4 fluorescence ratio; active compounds read high. fluorescence ratio F(max-min)/F0 at 10 µM. 4,000 compounds, 0.4% hits;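 active = calcium fluorescence ratio, averaged over duplicates, at least 3 SD of the buffer-well ratio, meaning a nonspecific response in receptor-free cells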;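 note: untransfected parental HEK293 lacking MrgX1 used as counterscreen for MrgX1 allosteric activators; fluorescence change taken during the second addition on a kinetic imager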
HEK293 Ca cntr2 = MrgX1 activator counter-screen hit in parental HEK293 cells; shares compounds with MrgX1 antag; Fluo-4 calcium fluorescence (FDSS); active compounds read high; fluorescence ratio F(max-min)/F0 at 10 µM; 4,000 compounds, 8.7% hits; AID 624115;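 active = calcium fluorescence ratio at least three times the spread of buffer wells, meaning a non-specific response in parental cells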
* marks the source's active call; other numbers are inactive results; i = inactive; nt = not tested or not shown.

SMILES	MrgX1 ag	MrgX1 antag	RGS4 act	MrgX1 allo act	Kir21 inh	RGS4 inh	MrgX1 ant reconf	HEK293 Ca flux	HEK293 Ca counter	HEK293 Ca cntr2
CC(=O)c1ccc(NC(=S)NC(C)c2ccc(Cl)cc2Cl)cc1 (centres undefined)	i	-10.3*	i	i	3.5	i	i	i	i	i
COC(=O)c1ccccc1NC(=O)CN1C(=O)c2ccccc2S1(=O)=O	i	i	i	i	1.46	i	nt	nt	nt	nt
CC(=O)CCc1oc2ccc(C)cc2c1-c1ccc(C)o1	i	i	i	i	0.33	i	nt	nt	nt	nt
CC(=O)Oc1c(-c2ccc(Br)o2)oc2ccccc2c1=O	i	-5.49*	i	i	-0.31	i	i	i	i	i
COC(=O)c1cc(C(C)=O)c(C)[nH]c1=O	i	i	i	i	0.02	i	nt	nt	nt	nt
Cc1c(C(=O)OCC(=O)N2C(C)CCCC2C)oc2ccccc12 (centres undefined)	i	i	i	i	0.67	i	nt	nt	nt	nt
O=C(CCl)Nc1cc(-c2ccccc2)nn1-c1ccccc1	i	-5.26*	i	i	-0.97	i	i	i	i	57.3*
CCSc1nc(=S)n(-c2ccccc2)c(C)c1C(C)=O	i	i	i	i	-1.15	i	nt	nt	nt	nt
Cc1nc(CS(=O)(=O)c2ccccn2)sc1C(=O)NNC(=O)c1c(F)cccc1Cl	i	i	i	i	-0.64	i	nt	nt	nt	nt
COC(OC)c1ccc(C#N)c(=O)[nH]1	i	-6.23*	i	i	0.8	i	83.2%*	i	i	i
COc1cccc(C(=O)N2CCN(C(=O)c3cccc4ccccc34)CC2)c1OC	i	-4.9*	i	i	3.17	i	85.4%*	i	i	i
O=C(Nc1ccc(OCC(F)(F)C(F)F)c(C(F)(F)F)c1)c1ccccc1O	i	-5.69*	i	i	0.99	i	i	i	i	i
COc1ccc(CCNC(=O)CCN2C(=O)c3ccccc3C2=O)cc1OC	i	i	i	i	0.26	i	nt	nt	nt	nt
CN(C(=O)COC(=O)c1cccc(S(=O)(=O)N2CCCCC2)c1)C1CCS(=O)(=O)C1 (centres undefined)	i	-6.05*	i	i	1.3	i	i	i	i	i
Cc1nn(C)c(C)c1CNC(=O)c1nn2c(c1Cl)NC(c1cccs1)CC2C(F)(F)F (centres undefined)	i	-8.71*	i	i	-0.12	i	i	i	i	i
c1ccn2c(Cc3nnc4ccccn34)nnc2c1	i	-5.54*	i	i	-0.03	i	i	i	i	i
CCN1CCC2(CC1)Oc1c(OC)cccc1C1CC(c3cccnc3)=NN12 (centres undefined)	i	i	i	i	2.13	i	nt	nt	nt	nt
Cc1ccc(Cn2ccsc2=NC(=O)COC(=O)c2ccc(O)cc2O)cc1	i	-7.74*	i	i	-1.05	i	i	i	i	i
COc1cccc(/C=C2/C(=O)NN(c3ccc(Br)cc3)C2=O)c1O	i	i	i	i	0.69	i	nt	nt	nt	nt
CCc1ccc(NC(=O)CCC(=O)N2CCSc3ccccc32)cc1	i	-5.17*	i	i	-0.22	i	i	i	i	i
CC1c2ccccc2SC(CCCN(C)C)c2ccccc21 (centres undefined)	i	i	i	i	-3.5	i	nt	nt	nt	nt
COc1cccc(-c2nnc(NC(=O)C(C)C)o2)c1	i	i	i	i	-1.5	i	nt	nt	nt	nt
CCOC(=O)CSC1=C(C#N)C(c2ccccc2Cl)C(C(=O)OC)C(=O)N1 (centres undefined)	i	-4.78*	i	i	-0.73	i	i	i	i	i
N#Cc1sc2nc(-c3ccccc3)cc(-c3ccco3)c2c1N	i	-10.2*	i	i	-0.36	i	i	i	i	i
O=C(CCSc1ccccc1)NC(=O)COC(=O)C1CCCCC1	i	-4.59*	i	i	-1.05	i	i	i	i	i
SMILES	MrgX1 ag	MrgX1 antag	RGS4 act	MrgX1 allo act	Kir21 inh	RGS4 inh	MrgX1 ant reconf	HEK293 Ca flux	HEK293 Ca counter	HEK293 Ca cntr2
CCOc1ccc(NC(=O)CN(C)CC(=O)Nc2ccccc2SC)cc1OCC	i	i	i	i	-1.52	i	nt	nt	nt	nt
O=C(Cn1nnc(-c2ccccc2)n1)Nc1cccc(S(=O)(=O)N2CCOCC2)c1	i	-4.78*	i	i	-0.11	i	69.9%*	i	i	i
Cc1ccc(S(=O)(=O)N2CC(C(=O)O)=CC[C@H]2c2ccc(Cl)cc2)cc1	i	i	nt	i	nt	nt	nt	nt	nt	nt
COc1ccc(N(C2CSC2)S(=O)(=O)c2ccccc2)cc1	i	i	i	i	-0.53	i	nt	nt	nt	nt
Cc1cc(=O)oc(C)c1C(=O)NCC1COc2ccccc2O1 (centres undefined)	i	i	i	i	0.24	i	nt	nt	nt	nt
Cc1nn(Cc2ccc(Cl)cc2)c(C)c1NC(=O)c1c(-c2ccccc2)noc1C	i	i	i	i	-2.21	i	nt	nt	nt	nt
CCC/C(=N\NC(=O)CNC(=O)/C=C/c1ccco1)c1ccccc1	i	i	i	i	-0.19	i	nt	nt	nt	nt
O=C(NCCN1CCOCC1)c1ccccc1N1C(=O)[C@@H]2Cc3c([nH]c4ccccc34)C(c3ccccc3)N2C1=O (some centres undefined)	i	-6.79*	i	i	0.12	i	i	i	i	i
CC(=O)c1cccc(OCc2cc(C(=O)N3CCSCC3)no2)c1	i	-9.04*	i	i	1.23	i	i	i	i	i
COc1cc(/C=C(/C(=O)O)c2ccc(-c3ccccc3)cc2)cc(OC)c1OC	i	i	i	i	0.82	i	nt	nt	nt	nt
Cc1cc(C)c(S(=O)(=O)NCC2CCC(C(=O)NCc3ccccn3)CC2)c(C)c1 (centres undefined)	i	i	i	i	-1.58	i	nt	nt	nt	nt
COc1ccc(CNC(=O)COc2cc3c(c4oc(=O)cc(C)c24)CCC(C)(C)O3)cc1OC	i	-4.75*	i	i	-1.19	i	i	i	i	i

Assay outcomes: PubChem, Johns Hopkins Ion Channel Center
